Series [1] can be described thus: melting temperature; fluorescence melt of hairpins on a sequencing array, two-state fit, raised by 9.35 °C to match UV melts. The following applies: sodium 0.088 M. The essentials:
(§1)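 With Cy3 and quencher oligos annealed, library hairpins on a sequenced MiSeq flow cell were imaged for Cy3 fluorescence in 50 mM Na-HEPES pH 8.0, 25 mM NaCl, in 2.5 °C steps up to 60 °C. Melting temperature and folding enthalpy were derived from bootstrapped two-state fits of signals normalised to pre-quench Cy3 and to control constructs. Four replicates were combined by inverse variance, with fitted temperatures raised by 9.35 °C to match UV melts.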

Series [2] is described as follows: folding enthalpy; higher = less favourable; fluorescence melt of hairpins on a sequencing array, two-state fit. To be noted: sodium 0.088 M. The essentials: as §1

As to GTGTCCGAAAGGAACAC ((((((....))).))), the Tm in series [1] is 52.8 °C. In series [2], the folding enthalpy is -30 kcal/mol.

For GTGTCCGAAAGGAAGCAC ((((((....)))..))), the Tm in series [1] came to 38.6 °C. Further, the folding enthalpy in series [2] was -19.2 kcal/mol.

As for GTGTCCGAAAGGACGCAC ((((((....)))..))), the Tm in series [1] is 57.8 °C. Besides, the folding enthalpy in series [2] was -10.4 kcal/mol.

With GTGTCCGAAAGGAGCAC ((((((....))).))), in series [1], the Tm was 49 °C. For the same sequence, the folding enthalpy in series [2] is -23.9 kcal/mol.

Regarding GTGTCCGCGAAAGCGCAC (((..(((....)))))), the Tm in series [1] worked out at 40.5 °C. The folding enthalpy in series [2] is -14.1 kcal/mol.

In the case of GTGTCCGGAAACGGATGC (..((((....))))..), the Tm in series [1] was found to be 48 °C. For the same sequence, the folding enthalpy in series [2] is -25.7 kcal/mol.

Regarding GTGTCGCGAAAGCGCAC (((.(((....)))))), the Tm in series [1] worked out at 56.6 °C. Further, the folding enthalpy in series [2] is -18.8 kcal/mol.

On to GTGTCGTCGAAAGACCAC (((..(((....)))))), for which the Tm in series [1] was 38.4 °C. Moreover, in series [2], the folding enthalpy is -19.2 kcal/mol.

Consider GTGTCTCGAAAGAGCCAC (((.(((....))).))), for which the Tm in series [1] was 49.7 °C. Moreover, the folding enthalpy in series [2] was -28.9 kcal/mol.

Consider GTGTCTCGAAAGAGGCAC (((.(((....))).))), for which, in series [1], the Tm amounted to 61.3 °C. In series [2], the folding enthalpy was -38.5 kcal/mol.

With GTGTCTGAAAAGACAC ((((((....)))))), the Tm in series [1] stood at 61 °C. Further, the folding enthalpy in series [2] was -33.7 kcal/mol.

In the case of GTGTCTGGAAACAAACAC ((((.((....)).)))), the Tm in series [1] worked out at 33.2 °C. For the same sequence, the folding enthalpy in series [2] was -21.6 kcal/mol.

As to GTGTCTGGAAACGGATAC ((.((.(....).)).)), the Tm in series [1] is 36.6 °C. In addition, the folding enthalpy in series [2] was -17.2 kcal/mol.

GTGTCTTCGAAAGAACAC (((..(((....)))))): the Tm in series [1] was found to be 32.9 °C. Moreover, in series [2], the folding enthalpy is -17.2 kcal/mol.

Regarding GTGTGACGAAAGTCCCAC (((.(((....))).))), the Tm in series [1] came out at 50.5 °C. Moreover, the folding enthalpy in series [2] was -25 kcal/mol.

For GTGTGCGAAAGCAACAC ((((((....))).))), the Tm in series [1] was determined as 61.3 °C. For the same sequence, the folding enthalpy in series [2] was -30.1 kcal/mol.

For GTGTGCGAAAGCAATCAC ((((((....)))..))), in series [1], the Tm came to 39.9 °C. Further, the folding enthalpy in series [2] was -16.1 kcal/mol.

For the sequence GTGTGCGAAAGCAGGCAC ((((((....)))..))), the Tm in series [1] was found to be 44.8 °C. In series [2], the folding enthalpy was -15.8 kcal/mol.

For the sequence GTGTGCGAAAGCAGTCAC ((((((....)))..))), the Tm in series [1] was found to be 38.5 °C. Further, the folding enthalpy in series [2] is -16.5 kcal/mol.

Take GTGTGCGAAAGCATACAC ((((((....)))..))): the Tm in series [1] stood at 53.1 °C. In addition, the folding enthalpy in series [2] is -18.2 kcal/mol.

For GTGTGCGGAAACGCACGC (.(((((....))))).), the Tm in series [1] was determined as 66 °C. In series [2], the folding enthalpy was -16.4 kcal/mol.

GTGTGTCGAAAGACGCAC (((.(((....))).))): in series [1], the Tm was 61.4 °C. Also, the folding enthalpy in series [2] was -37.7 kcal/mol.

Regarding GTGTGTGAAAACACAC ((((((....)))))), in series [1], the Tm came to 64.3 °C. In addition, in series [2], the folding enthalpy was -36.7 kcal/mol.

With GTGTGTGGAAACACACAC (((((((....))))))), the Tm in series [1] was found to be 68.8 °C. In addition, the folding enthalpy in series [2] is -32.2 kcal/mol.

In the case of GTGTGTGGAAACACGTAC ((..(((....)))..)), the Tm in series [1] is 38.7 °C. Also, the folding enthalpy in series [2] is -11.8 kcal/mol.

Regarding GTGTGTGGAAACATACAC ((((.((....)).)))), the Tm in series [1] came out at 48.6 °C. Besides, the folding enthalpy in series [2] is -39.6 kcal/mol.

With GTGTGTGGAAACATACGC (.((.((....)).)).), in series [1], the Tm was determined as 47 °C. Moreover, in series [2], the folding enthalpy is -29.4 kcal/mol.

Turning to GTGTTAGGAAACTAACGC (.(((((....))))).), the Tm in series [1] came to 47.4 °C. In series [2], the folding enthalpy was -21.8 kcal/mol.

As for GTGTTAGGAAACTAATAC ((.((((....)))).)), in series [1], the Tm was 37.2 °C. Further, the folding enthalpy in series [2] is -23.9 kcal/mol.

Turning to GTGTTATCGAAAGATCAC (((..(((....)))))), in series [1], the Tm was 33.8 °C. Further, the folding enthalpy in series [2] is -27.6 kcal/mol.

As to GTGTTCACGAAAGTGCAC (((..(((....)))))), the Tm in series [1] was determined as 42.3 °C. Further, the folding enthalpy in series [2] is -20.7 kcal/mol.

For the sequence GTGTTCCCGAAAGGGCAC (((..(((....)))))), in series [1], the Tm turned out to be 46.1 °C. The folding enthalpy in series [2] was -22.4 kcal/mol.

Take GTGTTCCGAAAGGACCAC (((.(((....))).))): the Tm in series [1] amounted to 49.7 °C. In series [2], the folding enthalpy was -38.4 kcal/mol.

GTGTTCGAAAGAACCAC ((((((....))).))): the Tm in series [1] is 43.5 °C. Moreover, the folding enthalpy in series [2] was -13.3 kcal/mol.

As for GTGTTCGAAAGAACTCAC ((((((....)))..))), the Tm in series [1] is 38.1 °C. In addition, in series [2], the folding enthalpy was -13.7 kcal/mol.

As to GTGTTCGGAAACGAATGC (..((((....))))..), the Tm in series [1] was 42.1 °C. In addition, the folding enthalpy in series [2] is -24.9 kcal/mol.

Regarding GTGTTCGGAAACGGACAC ((((.((....)).)))), the Tm in series [1] amounted to 55 °C. In series [2], the folding enthalpy is -44.6 kcal/mol.

Take GTGTTGAAAAACAC (((((....))))): the Tm in series [1] turned out to be 49.9 °C. Also, the folding enthalpy in series [2] is -26.3 kcal/mol.

Turning to GTGTTGCCGAAAGGCCAC (((..(((....)))))), in series [1], the Tm came to 57.8 °C. For the same sequence, the folding enthalpy in series [2] is -10.3 kcal/mol.

GTGTTGCGAAAGCATCAC (((.(((....))).))): the Tm in series [1] was 54 °C. In addition, the folding enthalpy in series [2] is -30.7 kcal/mol.

Regarding GTGTTGGCGAAAGCCCAC (((..(((....)))))), the Tm in series [1] is 47 °C. Besides, the folding enthalpy in series [2] was -15.6 kcal/mol.

Consider GTGTTGGGAAACCAACAC (((((((....))))))), for which the Tm in series [1] is 63.5 °C. Besides, the folding enthalpy in series [2] was -43.1 kcal/mol.

As to GTGTTGGGAAACTAACAC (((((.(....).))))), the Tm in series [1] is 46.7 °C. The folding enthalpy in series [2] was -36.4 kcal/mol.

For GTGTTTCGAAAGAATCAC (((.(((....))).))), the Tm in series [1] turned out to be 45 °C. Further, the folding enthalpy in series [2] is -39.3 kcal/mol.

Regarding GTGTTTGGAAACAAATGC (..((((....))))..), the Tm in series [1] is 34.8 °C. The folding enthalpy in series [2] was -21.7 kcal/mol.

Consider GTGTTTGGAAACAGACAC ((((.((....)).)))), for which the Tm in series [1] was found to be 44.1 °C. Moreover, in series [2], the folding enthalpy is -36 kcal/mol.

Consider GTTAAACCGAAAGGTAAC (((..(((....)))))), for which the Tm in series [1] stood at 29.9 °C. In addition, the folding enthalpy in series [2] was -15.2 kcal/mol.

As for GTTAAAGAAATTTAAC ((((((....)))))), in series [1], the Tm was found to be 29.6 °C. In addition, in series [2], the folding enthalpy is -14.3 kcal/mol.

GTTAAAGGAAACTTTGAC ((.((((....)))).)): in series [1], the Tm was found to be 33.2 °C. Besides, in series [2], the folding enthalpy is -16.7 kcal/mol.

In the case of GTTAACACGAAAGTGAAC (((..(((....)))))), in series [1], the Tm was determined as 25.3 °C. The folding enthalpy in series [2] is -9.64 kcal/mol.

As to GTTAACCGAAAGGTCAAC (((.(((....))).))), the Tm in series [1] worked out at 37.7 °C. The folding enthalpy in series [2] is -20.5 kcal/mol.

Take GTTAACGAAAGTTAAAAC ((((((....)))..))): in series [1], the Tm was 30.2 °C. In addition, in series [2], the folding enthalpy is -9.6 kcal/mol.

For the sequence GTTAACGGAAACGTTAGC (.(((((....))))).), the Tm in series [1] stood at 42.9 °C. Moreover, in series [2], the folding enthalpy is -21.3 kcal/mol.

On to GTTAAGCGAAAGCTAAC (((.(((....)))))), for which, in series [1], the Tm was 44.4 °C. For the same sequence, in series [2], the folding enthalpy was -18.5 kcal/mol.

With GTTAAGCGAAAGCTCAAC (((.(((....))).))), in series [1], the Tm worked out at 37.6 °C. Besides, the folding enthalpy in series [2] was -16.7 kcal/mol.

The record behind these values is the array DNA melting data of Ke et al. (doi:10.1101/2024.01.08.574731).
